Compounds with a hit are over-represented: about 2% of the library has one in this group of screens.
PglD inh – blocks C. jejuni PglD acetyltransferase activity; purified PglD enzyme, DTNB colorimetric CoA detection; inhibition, % at 12.5 µM; 360,000 compounds, 0.098% hits; AID 602405; in the data active means inhibition above about 16%, passing the limit was not always enough
RAD52 anneal inh – inhibitors of human RAD52 DNA annealing; 360,000 compounds, 0.46% hits; recombinant RAD52 DNA annealing, FRET fluorescence; P43351; inhibition, % at 18.7 µM;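 active means every replicate showing at least 50% inhibition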
XiGFP reactiv – reactivates the inactive X chromosome in mouse fibroblasts; XiGFP mouse fibroblasts, % GFP-positive cells imaging, 3 d; cells co-treated with 5-aza-dC sensitizer; scaled so ellipticine positive control = 100%; 360,000 compounds, 0.055% hits; activation, % at 7.58 µM;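 active means mean normalized replicate activation at least 10% and every replicate at or above 10%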;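 further: 0% = median of on-plate neutral control wells and 100% = ellipticine 6 µM median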
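System: XiGFP fibroblasts, SV40-immortalized. Medium: DMEM plus 5-aza-dC sensitizer. Doses: single point. Timing: 3 d treatment, 15 min room-temperature fixation. Control set: ellipticine 6 µM.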
RAD54 inh – inhibitors of human RAD54 branch migration | Q92698 | 360,000 compounds, 0.14% hits | AID 602329 | RAD54 Holliday junction branch migration, FAM/BHQ fluorescence | inhibition, % at 10.4 µM;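 active means mean normalized replicate activity at least 40 and at least half of replicates scoring 40 or more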;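 further: 0% = median of neutral control wells and 100% = median of positive control wells; inhibitors cause a drop in the FAM fluorescence signal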
Target sequence (Q92698 whole entry, looked up): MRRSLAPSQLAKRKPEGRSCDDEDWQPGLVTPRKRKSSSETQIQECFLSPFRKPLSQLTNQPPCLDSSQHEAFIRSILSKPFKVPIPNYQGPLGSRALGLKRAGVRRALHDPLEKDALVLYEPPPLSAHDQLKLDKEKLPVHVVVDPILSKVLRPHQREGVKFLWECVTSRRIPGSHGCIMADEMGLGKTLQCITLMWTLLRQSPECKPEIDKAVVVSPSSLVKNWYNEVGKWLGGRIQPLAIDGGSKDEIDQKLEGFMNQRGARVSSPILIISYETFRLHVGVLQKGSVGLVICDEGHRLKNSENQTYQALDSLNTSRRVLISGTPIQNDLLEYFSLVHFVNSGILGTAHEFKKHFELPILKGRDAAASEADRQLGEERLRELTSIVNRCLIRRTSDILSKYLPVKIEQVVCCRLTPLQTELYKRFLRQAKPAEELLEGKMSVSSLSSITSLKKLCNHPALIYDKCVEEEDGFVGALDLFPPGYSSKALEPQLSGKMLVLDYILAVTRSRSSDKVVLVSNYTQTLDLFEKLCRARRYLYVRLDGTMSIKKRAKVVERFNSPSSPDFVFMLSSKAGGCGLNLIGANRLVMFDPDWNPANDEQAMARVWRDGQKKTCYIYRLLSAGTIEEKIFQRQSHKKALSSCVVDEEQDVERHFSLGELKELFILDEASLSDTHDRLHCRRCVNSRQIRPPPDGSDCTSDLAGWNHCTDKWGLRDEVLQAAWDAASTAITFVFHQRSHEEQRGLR
rRNA inh HTS – selective bacterial rRNA inhibition in E. coli; E. coli WT GFP vs humanized-ribosome RFP mutants, fluorescence, 24 h; hits give low values; DMSO median 0, no signal -100; GFP signal change (wild-type ribosome), % (concentration not given with the values); 350,000 compounds, 1.6% hits;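 active means significant combined selectivity score with lowered wild-type GFP, culture density cut under 30%, mutant RFP and density less affected; inactive means any of these conditions unmet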
E-selectin induc – E-selectin induction on HUVECs | P16581 | HUVEC E-selectin immunofluorescence imaging; normalized: neutral wells 0, TNF-alpha wells 100 | activation, % at 7.58 µM | 260,000 compounds, 0.37% hits;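 active means mean E-selectin-positive cell signal at least 10% of the positive control, reached in at least 60% of replicates, without over 20% cell loss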
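material = human umbilical vein endothelial cells (HUVEC), E-selectin induction | quantity = 3,000 cells/well | medium = EGM-2 growth medium on 0.1% gelatin-coated wells | technique = immunofluorescence imaging | read-out basis = % PE-positive cells | control set = TNF-alpha positive control, DMSO neutral control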
* = called active by the depositor; . = no result given.

SMILES	PglD inh	RAD52 anneal inh	XiGFP reactiv	RAD54 inh	rRNA inh HTS	E-selectin induc
O=C(NCCN1CCCCC1)[C@@H]1[C@@H](CO)[C@@H]2Cn3c(cccc3=O)[C@@H]2N1C(=O)C1CC1	2.7	4.3	0.3	-1.7	0.5	0.0
CCOc1cc(/C=N/Nc2ccc(S(=O)(=O)Nc3ccccc3C(=O)O)cc2[N+](=O)[O-])cc(Cl)c1O	-1.8	-4.8	-0.1	0.4	-8.1*	-0.2
Clc1ccc(SCc2cn3ccccc3n2)cc1	.	3.4	0.1	.	-27.8*	.
C/C=C/c1ccccc1[C@@H]1[C@@H](CO)N(C(C)=O)[C@H]1C#N	.	4.8	0.1	.	-1.3	0.1
Cc1cccn2c(=O)c3cc(C(=O)NCCN4CCOCC4)c(=N)n(CCc4ccccc4)c3nc12	0.6	.	.	42.7	.	.
CN1C(=O)c2cc(NC(=O)Nc3ccc(Cl)cc3)ccc2OC[C@@H]2O[C@H](CC(=O)NCCN3CCCCC3)CC[C@@H]21	2.7	53.7*	0.0	17.6	-5.9	0.4
O=C(N[C@@H]1CC[C@@H](CCn2cc(Cc3ccccc3)nn2)O[C@H]1CO)c1cnccn1	-2.3	2.2	0.7	-6.0	2.3	-0.3
CCC(C(=O)NCc1ccccc1)n1c(-c2ccc3c(c2)CCO3)nc2ccccc21 (stereo unspecified)	.	-16.6	0.0	.	-31.0	0.1
O=C(c1ccc(Cl)c(S(=O)(=O)N2CCCCCC2)c1)N1CCN(c2ccccc2O)CC1	.	-11.5	0.0	.	-44.2*	-0.8
COc1ccc(CC(=O)O/N=C(\N)c2ccccc2)cc1OC	3.7	-16.1	0.1	-19.3	-22.1*	0.2
Cc1ccc(-c2cnc3c(c2)C(=O)N([C@H](C)CO)C[C@H](C)[C@@H](CN(C)CC2CCOCC2)O3)cc1	1.5	1.6	-0.3	8.1	2.7	-0.2
Cc1cccn2c(=O)c3cc(C(=O)NC4CCCC4)c(=N)n(CCc4ccccc4)c3nc12	0.2	-340.7	0.0	-8.9	2.7	.
COc1ccc(CN2C(=O)COc3ccccc32)cc1	4.3	-3.2	0.1	-8.3	4.8	0.2
O=C(/C=C/c1ccc([N+](=O)[O-])cc1)NC1CC2CCC1C2 (stereo unspecified)	.	-4.7	0.0	.	-28.4*	.
Cc1ccc(-c2c[n+](CC(=O)c3cccs3)c3n2CCC3)cc1	.	-2.6	0.2	.	-43.7*	.
COc1ccc(OCCn2cc(/C=N/NC(=O)c3ccncc3)c3ccccc32)cc1	.	-10.1	-0.1	.	-20.5*	-3.0
CC(=NNC(=S)N(Cc1ccccn1)Cc1ccccn1)c1cnccn1	.	-16.5	-0.2	.	-15.7*	1.8
Cc1ccc(CSc2nnc(CCNC(=O)OC(C)(C)C)o2)cc1	8.1	-1.5	0.0	1.0	-24.9*	.
O=C1Cc2cc(S(=O)(=O)N3CCNCC3)ccc2N1	.	76.9*	0.0	.	6.4	-0.7
CC1CCN(CC(=O)Nc2ccc(S(=O)(=O)N3CCCCC3)cc2)CC1	-0.7	-13.2	0.0	-10.6	-2.4	.
COC(=O)[C@]12C[C@H](CC(=O)N3CCSCC3)C(=O)N(Cc3ccc4c(c3)OCO4)C1=C[C@H](COCc1ccccc1)O[C@@H]2C	.	-27.0	0.1	.	-1.1	0.1
COc1ccc(NC(=O)c2cccn(CC=C(C)C)c2=O)cc1	.	-8.8	0.1	.	-26.5*	.
C[C@H](CO)N1C[C@H](C)[C@H](CN(C)C(=O)C2CCCCC2)OCCCC[C@H](C)Oc2ccc(NC(=O)Cc3ccccc3)cc2C1=O	0.8	-1.5	0.0	-2.6	-4.7	-0.3
CN1CCN(c2nc(-c3cccnc3)nc3scc(-c4ccccc4)c23)CC1	-0.4	-7.8	0.0	30.1	-21.7*	-2.3
C=CCn1c(-c2cc(-c3ccc(C)cc3)nc3ccccc23)n[nH]c1=S	.	-14.2	0.1	.	-28.9*	.
SMILES	PglD inh	RAD52 anneal inh	XiGFP reactiv	RAD54 inh	rRNA inh HTS	E-selectin induc
O=C(COc1cccc2ccccc12)NNC(=O)Nc1ccccc1	3.5	-12.8	.	-5.0	-32.8*	.
CCOC(=O)Cn1c(=N)n(CCOc2ccc(Br)cc2)c2ccccc21	3.8	8.5	-0.1	1.0	-47.5*	0.0
COc1ccc2cc(CN(Cc3cccs3)Cc3nnnn3Cc3ccccc3)c(=O)[nH]c2c1	-2.8	.	.	-17.6	.	.
COCCNc1nc(Oc2ccc(Cl)c(Cl)c2)c2sccc2n1	-2.4	-2.9	-0.1	3.6	-0.7	-0.1
Cc1ccc(S(=O)(=O)Nc2ccc3c(c2)C(=O)N([C@H](C)CO)C[C@H](C)[C@H](CN(C)Cc2ccc(-c4ccccc4)cc2)O3)cc1	2.0	26.1	0.1	-6.3	2.9	-13.3
COc1cc2c(cc1OC)CN(C(=O)/C=C/c1ccc([N+](=O)[O-])cc1)CC2	-2.0	-2.3	0.5	-5.2	-17.2*	.
C[C@H]1CN([C@@H](C)CO)C(=O)Cc2cc(NC(=O)Nc3ccc(C(F)(F)F)cc3)ccc2O[C@@H]1CN(C)Cc1ccc(Oc2ccccc2)cc1	2.4	.	0.0	-5.8	3.5	0.5
CCCC(=O)Nc1ccc2c(c1)C(=O)N(C)C[C@H](OC)[C@@H](C)CN(C(=O)CN(C)C)[C@H](C)CO2	-2.6	-8.8	0.2	10.4	1.3	-0.2
COc1cc(/C=C(\C#N)C(=O)N2CCOCC2)cc(Br)c1O	0.9	-25.9	0.6	10.4	-3.2	.
CN(CCOCCOc1ccc(Cl)cc1Br)Cc1ccccc1	.	3.3	-0.1	.	-36.6*	2.3
O=[N+]([O-])c1cccc(N=Nc2ccc(O)cc2O)c1	0.2	-6.9	0.2	3.2	-21.0*	-2.1
CN(C)C(=O)C[C@@H]1CC[C@H]2[C@H](COc3ccc(NC(=O)C4CCCC4)cc3C(=O)N2C)O1	.	-1.4	0.0	.	4.5	0.0
CCCNC(=O)C[C@H]1C[C@H]2c3cc(NS(C)(=O)=O)ccc3O[C@H]2[C@H](CO)O1	-3.1	-7.6	0.0	7.0	0.5	-0.3
Cc1nc(SCC(=O)NCCc2ccc(Cl)cc2)nc(C)c1C	.	-12.8	.	.	-28.5*	.
C[C@H]1CN([C@@H](C)CO)S(=O)(=O)c2ccc(C#CC3CC3)cc2O[C@H]1CN(C)Cc1ccc(F)cc1	-32.3	-13.7	-0.8	5.3	-10.8	1.0
N#C/C(=C\c1cccc(Oc2ccccc2)c1)C(=O)N1CCOCC1	-6.4	-29.4	0.1	7.7	-24.7*	4.3

Screens as filed in PubChem BioAssay.
